# Assay outcomes: PubChem BioAssay, several laboratories
# Hits are enriched below; roughly 3.1% of the tested compounds scored in any of these assays.
# MEKK2 WT-MEK5 – raises or lowers MEK5 binding to wildtype human MEKK2 PB1 domain; binding response (% of control), % at 10 µM; Q9Y2U5; bead flow cytometry, Alexa488-MEK5 binding to MEKK2 WT; actives lie on both sides; actives 1.1% (n = 290,000); in the data active means binding response below about 67% or above about 130%; inconclusive means no clear call, values can overlap the other calls; inactive means in between
# MEKK2 mut-MEK5 – signal of MEK5 binding to mutant human MEKK2 PB1 domain; bead flow cytometry, Alexa488-MEK5 binding to MEKK2 mutant; percent response, % at 10 µM; AID 1530; actives 0.35% (n = 290,000); in the data active means percent response above about 24%, passing the limit was not always enough
# PREPL inh – inhibitors of human prolyl oligopeptidase-like enzyme PREPL; Q4J6C6; recombinant PREPL, fluorescence polarization activity-based probe; inhibition, % at 5.96 µM; actives 0.68% (n = 320,000); AID 2751; in the data active means inhibition above about 43%;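 further: 0% = enzyme with DMSO and 100% = wells lacking enzyme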
# UBC13 inh – blocks human UBC13 polyubiquitin chain formation; P61088; TR-FRET; inhibition, % at 20 µM; actives 0.47% (n = 330,000); AID 485273; in the data active means inhibition above about 45%, passing the limit was not always enough; inconclusive means no clear call, values can overlap the other calls
# Target sequence (P61088 whole entry, looked up): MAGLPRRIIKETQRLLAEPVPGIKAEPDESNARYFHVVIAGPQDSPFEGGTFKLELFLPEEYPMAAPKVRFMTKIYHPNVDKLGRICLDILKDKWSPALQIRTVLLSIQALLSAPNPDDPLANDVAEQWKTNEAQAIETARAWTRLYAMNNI
# Apaf1 inhib – inhibitors of human Apaf-1 apoptosome | O14727 | reconstituted apoptosome caspase-3 activity, DEVD-Rh110 fluorescence | inhibition, % at 20 µM | actives 0.71% (n = 330,000) | AID 489030; active means inhibition of at least 40% at 20 µM;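 further: plate controls were DMSO wells for no effect and DEVD-CHO caspase inhibitor wells for full effect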
#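 System: Apoptosome proteins | Medium: Hepes pH 7.5 with detergent and BSA | Also added: Cytochrome c trigger plus (Z-DEVD)2-Rh110 caspase-3 substrate | Incubation: 30 min compound preincubation, 50 min activation, room temperature | Detection: Rhodamine 110 fluorescence at Ex 480/Em 540 nm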
# MEKK3 PB1 HTS – modulators (inhibitors or enhancers) of MEK5 binding to human MEKK3 PB1 domain. Q99759. bead-based flow cytometry, Alexa488-MEK5 binding to MEKK3; actives lie on both sides; 0 = blocked by unlabeled MEK5, 100 = vehicle. binding response (% of control), % at 10 µM. actives 1.4% (n = 290,000). AID 1529;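 active means binding response more than 3 SD above or below the average of its plate-row segment, actives on both sides; inconclusive means wells at one plate position flagged as instrument error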;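 further: Alexa488 bead fluorescence after subtracting the streptavidin-only scavenger bead signal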
# Casp3 UBC13 ctr – counter-screen for UBC13 inhibitors: human caspase-3 inhibition. shares compounds with UBC13 inh. Recombinant caspase-3, Caspase-Glo 3/7 luminescence, 60 min. inhibition, % at 20 µM. actives 4% (n = 1,400);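 active means mean inhibition across replicates above about 26%, limit read from the data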;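 further: plate controls were DMSO with caspase-3 for no effect and DMSO wells lacking enzyme for full effect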
# Target sequence (P42574 whole entry, looked up): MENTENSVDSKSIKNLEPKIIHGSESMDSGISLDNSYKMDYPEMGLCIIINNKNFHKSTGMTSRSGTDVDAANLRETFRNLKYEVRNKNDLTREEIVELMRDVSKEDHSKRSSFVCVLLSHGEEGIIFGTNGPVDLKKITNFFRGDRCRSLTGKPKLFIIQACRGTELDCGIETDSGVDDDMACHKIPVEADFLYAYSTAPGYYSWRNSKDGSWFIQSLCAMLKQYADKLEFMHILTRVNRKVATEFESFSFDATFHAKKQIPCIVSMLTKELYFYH
# UBC13 conf – confirmation of human UBC13 polyubiquitin inhibitors | UBC13 polyubiquitination, TR-FRET, biochemical | inhibition, % at 10 µM | shares compounds with UBC13 inh | actives 68% (n = 1,400); in the data active means inhibition above about 45%; inconclusive means no clear call, values can overlap the other calls
# * hit, by the source's call; ? = inconclusive; / = no result given.
SMILES,MEKK2 WT-MEK5,MEKK2 mut-MEK5,PREPL inh,UBC13 inh,Apaf1 inhib,MEKK3 PB1 HTS,Casp3 UBC13 ctr,UBC13 conf
O=C(N/N=C/C=C\c1ccco1)c1ccccn1,104.0,4.0,-1.1,-10.9,-17.7,112.0,/,/
COc1cc(/C=C(\C#N)c2ccccn2)cc(OC)c1O,101.0,-6.0,-1.3,-69.4,-2.2,97.0,/,/
O=C1/C(=C/C=C/c2ccco2)SC(=S)N1NS(=O)(=O)c1ccccc1,95.0,1.0,12.6,51.3*,26.6,100.0,3.3,1.9
CC(=O)c1cn(C)c(=O)[nH]c1=O,96.0,-5.0,3.3,6.6,1.0,96.0,/,/
CN1CCN(C(=O)CCN2C(=O)/C(=C/c3ccccc3Cl)SC2=S)CC1,108.0,-5.0,-34.2,69.3*,0.6,106.0,-3.3,87.0*
COCCNc1nc2c(-c3cccc(C(F)(F)F)c3)nnn2c2ccccc12,102.0,6.0,-6.9,46.9*,10.3,102.0,3.9,?
NC(=S)N=Nc1c(O)n(CCCl)c2ccccc12,97.0,1.0,-0.8,89.6*,2.4,103.0,-4.3,84.8*
COC(=O)c1c(-c2ccc(SC)cc2)sc2ccc(OC)cc12,/,/,19.1,50.4*,11.1,/,-1.2,?
O=C(COC(=O)c1ccc2c(c1)OCO2)NC1CCCCC1,/,/,6.8,-14.8,1.0,/,/,/
COc1ccccc1NS(=O)(=O)c1cccc(C(=O)NNC(=O)c2ccc(Cl)nc2)c1,/,/,1.8,45.2*,0.9,/,2.2,24.9
FC(F)(F)c1cc(CCN2CCNC[C@H]2Cc2cccc3ccccc23)cc(C(F)(F)F)c1,/,/,-32.1,96.1*,72.4*,/,2.0,98.2*
COc1ccc(CC2=C(O)c3ccccc3C(=O)C2=O)cc1,107.0,6.0,-3.1,-42.5,8.0,104.0,/,/
COc1cc(C(=O)NNC(=O)c2cc(S(=O)(=O)N(C)C)ccc2N2CCCC2)cc(OC)c1OC,/,/,1.4,-0.1,3.5,/,/,/
COc1ccc(CCN(C)C(=O)c2ccc(COc3ccccc3)o2)cc1OC,93.0,-5.0,13.7,46.0*,66.3*,88.0,-3.2,82.1*
COc1ccnc2c1c(=O)n(Cc1ccc(F)cc1)c(=O)n2C,100.0,2.0,-13.3,56.7*,-11.4,100.0,0.4,66.7*
CCN1C(=O)c2cccc3c(NS(=O)(=O)c4ccc(NC(C)=O)cc4)ccc1c23,98.0,-4.0,4.9,-28.4,10.2,97.0,/,/
CCCOc1ccc(C(=O)NNC(=S)NC(=O)CC)cc1,94.0,-4.0,14.6,66.4*,18.0,97.0,-0.3,82.7*
Oc1cccc(NC(=S)Nc2ccc(SC(F)F)cc2)c1,110.0,1.0,2.1,7.4,-8.9,106.0,/,/
NC(=O)c1sc2nc(-c3ccccc3)c3c(c2c1N)CCCC3,97.0,-1.0,27.8,23.7,2.5,100.0,/,/
CCOC(=O)c1ccc(-c2csc(NC(=O)CN3CCC(C)CC3)n2)cc1,97.0,-1.0,-3.3,2.8,17.4,98.0,/,/
CCN(CC(=O)Nc1c(F)cccc1F)C(=O)CCOc1ccccc1,/,/,8.0,54.6*,2.6,/,2.4,-3.9
COc1ccc(-c2csc(N(CCCN(C)C)C(=O)c3cccs3)n2)cc1,130.0,12.0,-19.0,15.4,-1.5,110.0,/,/
CCCc1n[nH]c(=S)n1Cc1ccco1,110.0,12.0,-1.7,-6.0,-13.9,103.0,/,/
NCCCNCCCCNCCCN,/,/,-2.7,93.1*,29.3,/,-2.7,73.4*
COCCNC(=O)C(c1ccc(F)cc1)N(C(=O)CCC(=O)Nc1ccccn1)c1cccc(C)c1 (centres undefined),94.0,-6.0,5.3,-3.8,10.0,97.0,/,/
SMILES,MEKK2 WT-MEK5,MEKK2 mut-MEK5,PREPL inh,UBC13 inh,Apaf1 inhib,MEKK3 PB1 HTS,Casp3 UBC13 ctr,UBC13 conf
O=C(CCSCc1cccc(Cl)c1)NCCC1=CCCCC1,101.0,0.0,1.9,8.5,15.0,113.0,/,/
O=C1NC2(CCCCCC2)N=C1c1ccc(Br)cc1,99.0,-4.0,-8.9,48.8*,5.7,103.0,-2.8,?
CC1(C)Cc2c(sc(NC(=O)COc3ccc(Cl)cc3Cl)c2C(N)=O)C(C)(C)N1,129.0,10.0,-5.8,73.8*,29.1,107.0,-0.9,108.8*
Cc1nc(N)sc1-c1csc(NCc2ccccc2)n1,105.0,4.0,37.3,-9.5,8.2,106.0,/,/
Cc1cc(SCC(=O)NC(=O)c2cccn2C)nc2ccccc12,84.0,-23.0,0.7,55.8*,-30.0,87.0,-1.9,67.5*
COc1cc(C(=O)Nc2cccc(S(=O)(=O)N3CCCC3)c2)cc(OC)c1C,/,/,-12.7,75.0*,-5.7,/,0.3,69.9*
O=C(CCCCCn1c(SCc2ccncc2)nc2ccccc2c1=O)NCc1ccco1,101.0,1.0,13.8,69.4*,17.1,97.0,-2.7,47.4*
Cc1ccc(S(=O)(=O)CC(=O)Nc2ccc3nc(C)sc3c2)cc1,99.0,-2.0,-27.5,5.0,-2.4,97.0,/,/
C=CCn1c(=O)c(C(=O)Nc2ccccc2S(N)(=O)=O)c(O)c2ccccc21,87.0,-9.0,9.9,46.3*,8.0,94.0,1.5,9.6
CCCc1ccc(OCc2ccc(C(=O)O)o2)c(OC)c1,107.0,9.0,-2.0,11.2,2.3,107.0,/,/
COc1ccc(N(CC(=O)N2CCOCC2)S(C)(=O)=O)cc1OC,104.0,3.0,10.4,-6.4,-7.6,101.0,/,/
N#Cc1sc2nc(-c3cccs3)cc(-c3ccc(F)cc3)c2c1N,88.0,-1.0,14.0,58.6*,16.1,104.0,-2.0,34.4
COC(=O)c1c(-c2ccc(S(C)(=O)=O)cc2)sc2ccc(OC)cc12,/,/,22.8,54.5*,25.4,/,10.3,41.9
Cc1cccc(N2CCN(c3ccc4cc(S(=O)(=O)N5CCCCC5)ccc4n3)CC2)c1C,95.0,-2.0,0.2,52.3*,-9.3,99.0,-1.3,?
COc1ccc(C(=O)Nn2c(SCC(=O)N3CCC(C)CC3)nc3ccccc3c2=O)cc1,96.0,4.0,3.3,79.5*,17.0,106.0,84.8*,84.5*
O=S(=O)(c1ccccc1)N1N=C(c2ccc(Cl)cc2)CC1c1ccco1 (centres undefined),/,/,/,-1.5,13.1,/,/,/
